Values after ≈ are worked out from the molar mass of the structure shown.
How the values were obtained:
Format in all cases: functional
Staphylococcus aureus [1] = assay: Antimicrobial activity against community acquired Staphylococcus aureus MW2 after 24 hrs by microdilution method; details: MW2, 24 h
How it was run: (§1)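 CLSI (M7-A6) broth microdilution with 2-fold serial compound dilutions in Mueller−Hinton broth. Inoculum was 10⁵ cfu/mL, with vancomycin as control. After 24 h at 37 °C, MIC was read as the lowest concentration inhibiting visible growth.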

Staphylococcus aureus [2] = assay: Antimicrobial activity against Staphylococcus aureus ATCC 29213 after 24 hrs by microdilution method; details: ATCC 29213, 24 h; how it was run: as §1
Staphylococcus aureus [3] = assay: Antimicrobial activity against epidemic community acquired methicillin-resistant Staphylococcus aureus USA300 after 24 hrs by microdilution method; details: USA300, 24 h
How it was run: (§2)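 CLSI broth microdilution (M7-A6) with 2-fold serial compound dilutions in Mueller–Hinton broth. Inoculum 10⁵ cfu/mL. Strains came from NARSA, stored at −70 °C and revived on Mueller–Hinton agar days before testing. After 24 h at 37 °C, MIC read as the lowest concentration preventing visible growth. Vancomycin served as control.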

Staphylococcus aureus [4] = assay: Antimicrobial activity against hospital acquired vancomycin-intermediate Staphylococcus aureus Mu50 after 24 hrs by microdilution method; details: Mu50, 24 h; how it was run: as §2
Botrytis cinerea = assay: Antifungal activity against Botrytis cinerea after 3 to 5 days by photometric method; details: read-out: ED50 (the source's name)
How it was run: (§3)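 Test compound in methanol with alkylaryl polyglycol ether emulsifier was dried in wells, then liquid potato dextrose medium with spores or mycelium of the test organism was added. Incubated 3−5 days shaking at 20 °C, 85% relative humidity. Growth was taken as the change in extinction at 620 nm before and after incubation. ED₅₀ (50% growth inhibition, ppm = μg/mL) came from a dose−response curve against untreated control.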

[5] = Antifungal activity against Leptosphaeria nodorum after 3 to 5 days by photometric method; how it was run: as §3
Pythium aphanidermatum = assay: Antifungal activity against Pythium aphanidermatum after 3 to 5 days by photometric method; details: read-out: ED50 (the source's name); how it was run: as §3
Pyricularia oryzae = assay: Antifungal activity against Pyricularia oryzae after 3 to 5 days by photometric method; details: read-out: ED50 (the source's name)
How it was run: (§4)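 Test compound in methanol with alkylaryl polyglycol ether emulsifier dried into wells. Liquid potato dextrose medium holding spores or mycelium of the fungus added. OD620 read before and after 3–5 days shaking at 20 °C, 85% relative humidity. ΔOD against untreated control fitted to a dose–response curve; ED50 (50% growth inhibition) given in ppm (μg/mL).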

[6] = Antifungal activity against Phytophthora cryptogea after 3 to 5 days by photometric method; how it was run: as §3
Fusarium culmorum = assay: Antifungal activity against Fusarium culmorum after 3 to 5 days by photometric method; details: read-out: ED50 (the source's name); how it was run: as §3
[7] = Antifungal activity against Trametes versicolor after 3 to 5 days by photometric method; how it was run: as §3
[8] = Antifungal activity against Ustilago avenae after 3 to 5 days by photometric method; how it was run: as §3
Alternaria mali = assay: Antifungal activity against Alternaria mali after 3 to 5 days by photometric method; details: read-out: ED50 (the source's name); how it was run: as §3
Pseudomonas fluorescens = assay: Antifungal activity against Pseudomonas fluorescens after 3 to 5 days by photometric method; details: read-out: ED50 (the source's name); how it was run: as §3
Fusarium graminearum = assay: Antifungal activity against Gibberella zeae after 3 to 5 days by photometric method; details: read-out: ED50 (the source's name); how it was run: as §4
Aspergillus niger = assay: Antifungal activity against Aspergillus niger after 3 to 5 days by photometric method; details: read-out: ED50 (the source's name); how it was run: as §3
Zymoseptoria tritici = assay: Antifungal activity against Septoria tritici after 3 to 5 days by photometric method; details: read-out: ED50 (the source's name); how it was run: as §3
[9] = Antifungal activity against Pyrenophora teres after 3 to 5 days by photometric method; how it was run: as §3
Phytophthora infestans = assay: Antifungal activity against Phytophthora infestans after 3 to 5 days by photometric method; details: read-out: ED50 (the source's name); how it was run: as §4
Staphylococcus aureus [10] = assay: Antimicrobial activity against methicillin-resistant Staphylococcus aureus LT-1334 after 24 hrs by microdilution method; details: LT-1334, 24 h
How it was run: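 Broth microdilution per CLSI with 2-fold serial compound dilutions. Growth and testing in half-concentrated Mueller–Hinton broth, inoculum 10⁵ cfu/mL. MIC read after 24 h at 37 °C as the lowest concentration inhibiting visible growth.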

Staphylococcus aureus [11] = assay: Antimicrobial activity against Staphylococcus aureus SG511 after 24 hrs by broth microdilution method; details: SG511, 24 h
How it was run: (§5)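 CLSI broth microdilution with 2-fold serial compound dilutions in half-concentrated Mueller−Hinton broth. Inoculum was 10⁵ cfu/mL. After 24 h at 37 °C, MIC was read as the lowest concentration inhibiting visible growth.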

Bacillus subtilis = assay: Antimicrobial activity against Bacillus subtilis 168 after 24 hrs by broth microdilution method; details: subsp. subtilis str. 168 ; how it was run: as §5

SMILES | MIC (Staphylococcus aureus [2]) [µg/mL] | MIC (Staphylococcus aureus [3]) [µg/mL] | MIC (Staphylococcus aureus [4]) [µg/mL] | EC50 (Botrytis cinerea) [µg/mL] | ED50 [5] [µg/mL] | EC50 (Pythium aphanidermatum) [µg/mL] | EC50 (Pyricularia oryzae) [µg/mL] | ED50 [6] [µg/mL] | EC50 (Fusarium culmorum) [µg/mL] | ED50 [7] [µg/mL] | ED50 [8] [µg/mL] | EC50 (Alternaria mali) [µg/mL] | EC50 (Pseudomonas fluorescens) [µg/mL] | EC50 (Fusarium graminearum) [µg/mL] | EC50 (Aspergillus niger) [µg/mL] | EC50 (Zymoseptoria tritici) [µg/mL] | ED50 [9] [µg/mL] | EC50 (Phytophthora infestans) [µg/mL] | further results
COc1c(Cl)c(C)c(Cl)c(O)c1C1c2c(CC=C(C)C)c(O)cc(O)c2C(=O)N1Cc1ccccc1 (racemic) | > 50 |  |  |  |  |  |  |  |  |  |  |  |  |  |  |  |  |  | MIC (Staphylococcus aureus [1]): > 50 µg/mL
COc1c(Cl)c(C)c(Cl)c(O)c1C(=O)c1cc(O)cc2c1CCC(C)(C)O2 |  | 7 (≈ 17 µM) | 7 (≈ 17 µM) |  |  |  |  |  |  |  |  |  |  |  |  |  |  |  | 
COc1cc(OC)c(CC=C(C)C)c(C(=O)c2c(O)c(Cl)c(C)c(Cl)c2OC)c1C=O |  | 10 (≈ 21.4 µM) | 15 (≈ 32.1 µM) | > 50 | 22.5 (≈ 48.1 µM) | 44.4 (≈ 95 µM) | 5 (≈ 10.7 µM) | > 50 | 1.2 (≈ 2.57 µM) | > 50 | > 50 | > 50 | > 50 | > 50 | > 50 | > 50 | 5.4 (≈ 11.6 µM) |  | 
COc1c(Cl)c(C)c(Cl)c(O)c1C1NC(=O)c2c(O)cc(O)c(CC=C(C)C)c21 (racemic) [PESTALACHLORIDE A] | 10 (≈ 22.8 µM) |  |  | > 50 | > 50 | > 50 | > 50 | > 50 | 31.9 (≈ 72.8 µM) | > 50 | > 50 | > 50 | > 50 | > 50 | > 50 | > 50 | 33.1 (≈ 75.5 µM) | > 50 | MIC (Staphylococcus aureus [1]): 10 µg/mL (≈ 22.8 µM)
COc1c(Cl)c(C)c(Cl)c(O)c1C1OC(=O)c2c(O)cc(O)c(CC=C(C)C)c21 (racemic) [RAC-PESTALALACTONE] |  | 25 (≈ 56.9 µM) |  | > 50 | > 50 | > 50 | > 50 | 18.9 (≈ 43 µM) | > 50 | 13.1 (≈ 29.8 µM) | > 50 | > 50 | > 50 | > 50 | > 50 | > 50 | 4.3 (≈ 9.79 µM) |  | 
COc1c(Cl)c(C)c(Cl)c(O)c1C(=O)c1cc(O)cc(O)c1CC=C(C)C [DEFORMYL-PESTALONE] |  | 5 (≈ 12.2 µM) | 5 (≈ 12.2 µM) |  |  |  |  |  |  |  |  |  |  |  |  |  |  |  | 
COc1c(Cl)c(C)c(Cl)c(O)c1C(=O)c1c(C=O)c(O)cc(O)c1CC=C(C)C [PESTALONE] | 16 (≈ 36.4 µM) | 10 (≈ 22.8 µM) | 10 (≈ 22.8 µM) | > 50 | 22.4 (≈ 51 µM) | > 50 | 28.6 (≈ 65.1 µM) | 33.9 (≈ 77.2 µM) | 0.12 (≈ 0.273 µM) | > 50 | > 50 | 22.4 (≈ 51 µM) | > 50 | > 50 | > 50 | 26.7 (≈ 60.8 µM) | 2.2 (≈ 5.01 µM) | > 50 | MIC (Staphylococcus aureus [10]): 6.25 µg/mL (≈ 14.2 µM); MIC (Staphylococcus aureus [11]): 3.1 µg/mL (≈ 7.06 µM); MIC (Bacillus subtilis): 1.6 µg/mL (≈ 3.64 µM)
COc1c(Cl)c(C)c(Cl)c(O)c1C(=O)c1c(Br)c(O)cc(O)c1Br |  | 30 (≈ 59.9 µM) | 30 (≈ 59.9 µM) | > 50 | > 50 |  | > 50 | > 50 | 0.014 (≈ 0.0279 µM) | > 50 | > 50 | > 50 | > 50 | > 50 | > 50 | > 50 | > 50 | > 50 | 
COc1c(Cl)c(C)c(Cl)c(O)c1C1c2c(CC=C(C)C)c(O)cc(O)c2C(=O)N1C (racemic) | > 50 |  |  |  |  |  |  |  |  |  |  |  |  |  |  |  |  |  | MIC (Staphylococcus aureus [1]): > 50 µg/mL
COc1cc(OC)c(Br)c(C(=O)c2c(OC)c(Cl)c(C)c(Cl)c2OC)c1Br |  |  |  | > 50 | > 50 | > 50 | 12.6 (≈ 23.2 µM) | > 50 | 2.2 (≈ 4.05 µM) | > 50 | > 50 | > 50 | > 50 | > 50 | > 50 | > 50 | 42 (≈ 77.3 µM) |  | 
CN[C@H](CC(C)C)C(=O)N[C@H]1C(=O)N[C@@H](CC(N)=O)C(=O)N[C@H]2C(=O)N[C@H]3C(=O)N[C@H](C(=O)N[C@H](C(=O)O)c4cc(O)cc(O)c4-c4cc3ccc4O)[C@H](O)c3ccc(c(Cl)c3)Oc3cc2cc(c3O[C@@H]2O[C@H](CO)[C@@H](O)[C@H](O)[C@H]2O[C@H]2C[C@](C)(N)[C@H](O)[C@H](C)O2)Oc2ccc(cc2Cl)[C@H]1O [VANCOMYCIN] |  | 0.25 (≈ 0.173 µM) |  |  |  |  |  |  |  |  |  |  |  |  |  |  |  |  | 
COc1cc(OC)c(CC=C(C)C)c(C(=O)c2c(OC)c(Cl)c(C)c(Cl)c2OC)c1Br |  |  |  | > 50 | > 50 | > 50 | > 50 | > 50 | > 50 | > 50 | > 50 | > 50 | > 50 | > 50 | > 50 | > 50 | > 50 | > 50 | 

From ChEMBL document CHEMBL2406919, “On the antibiotic and antifungal activity of pestalone, pestalachloride A, and structurally related compounds” (2013)
